Source: PubChem BioAssay (several laboratories)
CRFBP-R2 agonist = agonists of CRF-BP/CRF-R2 complex, primary screen, cell-based, HEK293, calcium dye fluorescence, uHTS. AID 588473, 2011. 350,000 compounds, 0.46% hits. activation, % at 13.2 µM. CRF-binding protein / CRF receptor 2 complex (human). calcium dye fluorescence (FLIPR); percent of saturating CRF peptide response;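 active = activation of at least 50%, plus an integration ratio under a set limit after plate pattern correction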;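 note: plate controls were neutral control wells without compound for no effect and CRF at EC100 for full effect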
CSN inh = inhibitors of CSN-mediated cullin deneddylation, primary screen, biochemical, fluorescence polarization, uHTS; 360,000 compounds, 0.38% hits; Purified CSN, SCF-Nedd8-OG deneddylation; inhibition, % at 12.5 µM; COP9 signalosome complex subunit 5 (Homo sapiens), Q92905;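 active = pattern-corrected inhibition above about 35%, with an unprinted fluorescence ratio check between 0.5 and 1.5, limit read from the data, passing the limit was not always enough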;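 note: 0% = enzyme with substrate and 100% = substrate without enzyme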
Target sequence (Q92905 whole entry, looked up, one chain of several): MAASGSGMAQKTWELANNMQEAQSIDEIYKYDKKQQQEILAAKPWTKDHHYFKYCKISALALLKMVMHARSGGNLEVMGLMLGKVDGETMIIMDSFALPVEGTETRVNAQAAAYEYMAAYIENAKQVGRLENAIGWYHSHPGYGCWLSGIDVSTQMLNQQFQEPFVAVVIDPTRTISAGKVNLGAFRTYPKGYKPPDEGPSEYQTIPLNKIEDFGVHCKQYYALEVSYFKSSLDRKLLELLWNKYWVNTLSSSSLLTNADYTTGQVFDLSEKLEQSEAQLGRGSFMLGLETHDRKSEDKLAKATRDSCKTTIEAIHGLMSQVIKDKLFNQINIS
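Schedule: reaction 90 min, room temperature / Assay system: HEK293T-derived human Csn5 enzyme / Input: Csn5 at 0.24 nM final / Measure: inhibition of Csn5 cleavage, % / Control set: substrate-only high control, full reaction low control / Technique: fluorescence polarization of the substrate / Buffer or medium: Tris/NaCl/DTT buffer, pH 7.5 / Reagent: SCFSkp2-Nedd8OG substrate at 10 nM final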
CRFBP-R2 block = antagonists of CRF-BP/CRF-R2 complex, primary screen, cell-based, HEK293, calcium dye fluorescence, uHTS; CRF-induced calcium fluorescence; inhibition, % at 11.8 µM; 350,000 compounds, 0.59% hits; AID 588475, 2011;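 active = inhibition of the ligand-induced calcium signal above about 50% at the single tested concentration, limit read from the data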
Rpn11 inh = Rpn11 (PSMD14) deubiquitinase inhibitors, primary screen, biochemical, fluorescence polarization, uHTS | 26S proteasome non-ATPase regulatory subunit 14 (Homo sapiens), O00487 | human 26S proteasome, Ub4-pepOG fluorescence polarization; 20S core pre-blocked with epoxomicin | calls only at 20 µM | 360,000 compounds, 0.59% hits | AID 588493, 2011;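 active = inhibition at 20 µM, scaled to each plate's controls, above about 33%, limit read from the data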
HNF4A DNA FP = change in binding of human HNF4A to DNA, primary screen, biochemical, fluorescence polarization, FITC-DNA | 360,000 compounds, 0.3% hits | activity change, % at 10 µM | Hepatocyte nuclear factor 4-alpha (Homo sapiens), P41235 | 1 h; in the data active = activity change above about 30%, passing the limit was not always enough
TPT1 inhibitor = Candida albicans TPT1 enzyme inhibitors, primary screen, biochemical, fluorescence polarization. tRNA 2'-phosphotransferase TPT1 (Candida albicans SC5314). recombinant caTPT1, FP RNA substrate dephosphorylation. inhibition, % at 5 µM. 300,000 compounds, 0.81% hits. AID 1962, 2009;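 active = inhibition above the mean of all tested compounds plus 3 SD, set per screening campaign, cut at about 24% in these data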;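 note: plate controls were DMSO alone for no effect and ferristatin control at 100 nM for full effect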
TPT1 inh confirm = Candida albicans TPT1 inhibitors, confirmation, biochemical, fluorescence polarization, triplicate; AID 2149, 2009; shares compounds with TPT1 inhibitor; inhibition, % at 5 µM; 2,400 compounds, 74% hits; recombinant caTPT1, RNase T1 coupled;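 active = inhibition above the primary screen limit, the mean inhibition of all tested compounds plus 3 SD, cut at about 25% in these data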
RNase T1 counter = RNase T1 inhibitors, counter-screen for TPT1 inhibitor project, biochemical, fluorescence polarization. shares compounds with TPT1 inhibitor. RNase T1 cleavage, 1536-well. inhibition, % at 5 µM. 2,400 compounds, 83% hits. AID 2153, 2009;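 active = inhibition above the solvent-only control well mean plus 3 SD, limit set per screening run, cut at about 23% in these data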;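 note: plate controls were DMSO wells with enzyme for no effect and wells without RNase T1 for full effect; inhibitors block cleavage so intact labeled substrate keeps polarization high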
Target sequence (P00651 whole entry, looked up): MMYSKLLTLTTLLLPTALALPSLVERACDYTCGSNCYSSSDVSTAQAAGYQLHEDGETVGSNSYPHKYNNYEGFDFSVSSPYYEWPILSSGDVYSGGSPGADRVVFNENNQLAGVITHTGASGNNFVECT
Numbers without * were called inactive; i = inactive; x = no result given; + = active, no number. Hits are enriched below; roughly 2.3% of the tested compounds scored in any of these assays.

SMILES | CRFBP-R2 agonist | CSN inh | CRFBP-R2 block | Rpn11 inh | HNF4A DNA FP | TPT1 inhibitor | TPT1 inh confirm | RNase T1 counter
COc1ccc(-c2nn(-c3ccccc3)cc2/C=C2/SC(=S)N(Cc3ccco3)C2=O)c(C)c1 | 4.5 | 3.7 | -5.1 | i | 4.8 | -1.5 | x | x
O=C(/C=C/c1ccco1)N1CCN(c2ncccn2)CC1 | -3.2 | -5.6 | 26.7 | i | -0.2 | -1.3 | x | x
CN1CCc2c(sc3nc(NN)n(Cc4ccccc4)c(=O)c23)C1 | -0.4 | 11.2 | 0.3 | i | 22.2 | 38.0* | 46.5* | 54.0*
CCn1c(Cc2c(C)[nH]c3ccccc23)nnc1SCC(N)=O | -0.7 | 2.8 | 9.8 | i | -0.5 | 0.9 | x | x
O=C(CC1Nc2cccc3cccc(c23)NC1=O)Nc1ccccc1 (stereo unspecified) | -0.5 | 4.4 | -85.9 | i | -1.3 | -5.0 | x | x
O=C(CSC1=N/C(=C/c2ccco2)C(=O)N1c1ccc(OC(F)F)cc1)NC1CCS(=O)(=O)C1 (stereo unspecified) | 1.3 | 3.0 | 10.0 | i | 23.8 | 28.0* | 26.0* | 34.0*
CCOc1cc(/C=C2/C(=O)ON=C2C)cc(Br)c1O | 7.5 | 9.0 | -7.9 | i | 3.0 | 40.0* | 110.6* | 121.6*
CNC(=O)c1c(NC(=O)c2ccc(S(=O)(=O)N3CCCCC3)cc2)sc2c1CCN(C(C)C)C2 | 45.3 | 11.3 | -67.1 | i | 13.7 | 28.7* | 30.4* | 39.3*
O=C(NC(=S)Nn1cnc2c(cnn2-c2ccccc2)c1=O)c1ccc(Oc2ccccc2)cc1 | 5.8 | 4.3 | -21.9 | i | -0.3 | 1.7 | x | x
CC(C)=C(C#N)c1nc2ccccc2s1 | 1.5 | -3.8 | -6.3 | i | -0.7 | 25.2* | 7.5 | 8.7
NS(=O)(=O)c1ccc(N/N=C/c2ccc(C(=O)O)cc2)c([N+](=O)[O-])c1 | -1.6 | 0.4 | -8.4 | i | -3.6 | -0.3 | x | x
CC(C)c1ccc(S(=O)(=O)N2CCN(CC(O)CN3CCOCC3)CC2)cc1 (stereo unspecified) | -0.2 | 3.5 | -9.6 | i | -0.8 | x | x | x
O=C(N/N=C/c1ccc(N2CCOCC2)s1)c1ccc(NS(=O)(=O)c2cccs2)cc1 | 0.7 | 5.2 | 10.8 | x | 29.4 | 28.8* | 77.8* | 89.9*
CCNC(=O)CSC1=N/C(=C\c2ccc(O)c(OCC)c2)C(=O)N1c1ccc(OC(F)F)cc1 | 4.8 | 46.8* | 2.8 | x | 89.7* | 90.3* | 102.0* | 97.4*
COCCn1c(SCc2nc3ccccc3c(=O)[nH]2)nc2ccccc2c1=O | 0.7 | 8.6 | -12.2 | i | 3.4 | -1.2 | x | x
CCOC(=O)C1CCN(c2c(N3CCN(c4ccccc4OC)CC3)c(=O)c2=O)CC1 | -1.8 | 2.1 | 7.9 | i | -1.7 | x | x | x
CN1CCc2c(sc(NC(=O)c3ccc(S(=O)(=O)N4CCOCC4)cc3)c2C(N)=O)C1 | 11.0 | 17.3 | -6.2 | + | 48.0* | 90.0* | 100.6* | 110.7*
CCOC(=O)/C=C/c1cccc(OC)c1O | x | -4.4 | x | x | 1.4 | x | x | x
Cc1cccc(/N=C/c2sc3ccccc3c2O)n1 | 35.8 | 3.9 | -39.7 | i | 2.2 | 85.5* | 29.2* | 40.3*
Cc1ccccc1-n1c(SCC(=O)NC(N)=O)nc2sc(-c3ccccc3)cc2c1=O | -0.9 | 4.8 | -3.9 | i | 0.6 | 30.6* | 6.2 | 10.9
CCOc1cc(/C=C2\C(=O)ON=C2c2ccccc2)cc(Br)c1O | 23.9 | 5.7 | -37.3 | i | 4.6 | 39.9* | 137.5* | 137.6*
O=C(N/N=C/c1cccc(O)c1)c1ccc(NC(=O)c2cccc([N+](=O)[O-])c2)cc1 | -1.1 | -3.1 | 5.3 | i | 5.6 | 3.3 | x | x
O=C(C[C@H]1C[C@H](C(=O)N2CCCCC2)[C@@]2(CCc3ccccc3)c3[nH]c4ccc(Cl)cc4c3CCN2C1=O)NCCCn1ccnc1 | 7.5 | -0.4 | -7.7 | i | 0.8 | x | x | x
COc1cc2nc(/C=C/c3ccc(N(C)C)cc3)sc2cc1SC | 331.7* | 120.6 | -486.2 | x | 131.9 | 154.5* | 152.6* | 138.5*
CCOc1cc2c(cc1/C=C/c1noc(C)c1[N+](=O)[O-])OC(C)C2 (stereo unspecified) | 193.0* | 46.7* | -217.5 | x | 106.0 | 75.1* | 72.8* | 83.2*
SMILES | CRFBP-R2 agonist | CSN inh | CRFBP-R2 block | Rpn11 inh | HNF4A DNA FP | TPT1 inhibitor | TPT1 inh confirm | RNase T1 counter
COc1ccc(N2C(=O)c3ccccc3C2O)cc1 (stereo unspecified) | 3.1 | -0.9 | 12.8 | i | 0.2 | 0.1 | x | x
Clc1ccccc1-c1ccc(/C=N/Nc2nncc(-c3ccccc3)n2)o1 | -1.4 | 4.7 | -9.3 | i | -1.8 | 4.0 | x | x
O=C1NC(=S)SC1=C1CCCC1 | 1.3 | 17.1 | -1.6 | i | 1.6 | 28.3* | 16.9 | 25.2*
Cc1cc(O)c(C(=O)/C=C/c2ccc(Cl)cc2)c(=O)o1 | 6.5 | 19.4 | -6.9 | x | 6.9 | 35.7* | 9.6 | 13.0
Cc1cccc(N=C2NC(=O)/C(=C/c3cccn3C)S2)c1C | 4.2 | 16.0 | -7.5 | x | 23.9 | 25.4* | 37.1* | 49.1*
O=C(O)c1ccc(CNC(=O)c2ccc3c(c2)OCCO3)cc1 | 0.9 | 2.6 | 0.7 | i | 4.8 | -4.0 | x | x
CC(C)c1ccc(C2C3CSCC=C3C(C#N)=C(N)C2(C#N)C#N)cc1 (stereo unspecified) | x | x | x | x | x | 36.0* | 37.6* | 48.0*
CN1[C@@H]2CC[C@H]1CC(OC(=O)[C@H](CO)c1ccccc1)C2 (stereo partly specified) | 0.2 | -1.0 | -0.5 | i | x | -1.4 | x | x
O=c1oc2ccccc2cc1-c1nc(-c2cccs2)cs1 | 15.4 | -3.1 | -26.7 | i | -71.4 | -52.4 | x | x
Cc1ccc(-n2nnnc2C(=Cc2ccc(N(C)C)cc2)c2nnnn2-c2ccc(C)cc2)cc1 | 9.1 | 15.3 | -40.5 | x | 19.8 | 14.9 | x | x
O=[N+]([O-])c1ccc(NN=Cc2ccccc2)nc1 | 8.4 | 5.3 | -19.0 | i | 7.8 | x | x | x
CCOC(=O)c1sc(=NC(=O)c2cccc(OC)c2)n(C)c1C | 3.6 | -4.3 | -9.9 | i | -1.0 | 63.8* | 5.0 | 5.2
Cc1cc(O)c2c(c1)C(=O)c1cc(O)cc(O)c1C2=O | 35.8 | 7.3 | -33.5 | i | 14.2 | 26.7* | 43.9* | 60.5*
CCOC(=O)c1c(/N=C/N(C)C)sc(/C=N/Nc2ccccc2)c1-c1ccccc1Cl | -0.4 | 11.1 | 0.5 | i | 17.0 | 34.7* | 39.7* | 51.5*
COc1ccc(-n2c(O)c(/C=N/NS(=O)(=O)c3ccc(C)cc3)c3ccccc3c2=O)cc1OC | 101.5* | 116.6 | -153.8 | x | 86.5* | 108.8* | 69.9* | 85.8*
